High-throughput results deposited in PubChem by The Scripps Research Institute Molecular Screening Center.
M5 PAM – positive allosteric modulators of human muscarinic M5 receptor; P08912; CHO-K1 hM5, Fluo-8 calcium, ACh EC20 PAM; 0% = ACh EC20, 100% = ACh EC100; activation, % at 3 µM; hit rate 0.3% among 360,000; AID 624038;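 active means activation above the run cutoff, the mean activation of all test compounds plus 3 SD, cut at about 18% in these data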
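Measured by: Fluo-8 calcium fluorescence; material: human M5 receptor in CHO-K1 cells; schedule: Post-acetylcholine fluorescence recording 140 s; benchmarks: low control EC20 acetylcholine (0%), high control EC100 acetylcholine (100%); read-out: Max/basal fluorescence ratio as % of EC20–EC100 ACh window; compound: single dose, 3 µM nominal final test concentration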
CHRM4 agonist – CHRM4 agonism in calcium assay; hit rate 0.14% among 360,000; activation, % at 3 µM; CHO-K1 hM4/Gqi5, Fluo-8 calcium fluorescence; vehicle 0%, full acetylcholine response 100%; P08173;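 active means activation above the run mean over all test wells plus 3 SD, cut at about 32% in these data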;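 further: peak over basal fluorescence ratio per well then scaled between controls; 0% = DMSO wells and 100% = acetylcholine at EC100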
Target sequence (P08173 whole entry, looked up): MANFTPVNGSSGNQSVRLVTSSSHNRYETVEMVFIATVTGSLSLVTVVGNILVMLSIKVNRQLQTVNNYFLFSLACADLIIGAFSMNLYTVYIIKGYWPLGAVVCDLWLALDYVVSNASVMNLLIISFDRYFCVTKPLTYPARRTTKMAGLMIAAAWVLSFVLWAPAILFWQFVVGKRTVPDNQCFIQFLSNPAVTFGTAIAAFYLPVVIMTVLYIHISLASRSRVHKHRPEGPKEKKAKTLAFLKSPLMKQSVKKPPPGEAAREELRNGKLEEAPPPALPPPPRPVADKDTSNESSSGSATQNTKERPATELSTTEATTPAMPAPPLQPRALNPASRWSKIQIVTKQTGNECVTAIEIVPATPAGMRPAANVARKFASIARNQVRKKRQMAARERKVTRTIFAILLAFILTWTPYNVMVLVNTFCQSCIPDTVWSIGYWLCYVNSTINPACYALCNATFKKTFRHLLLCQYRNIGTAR
M5 antag – antagonists of human muscarinic M5 receptor (CHRM5) | CHO-hM5 cells, Fluo-8 calcium fluorescence, ACh EC80 | inhibition, % at 3 µM | hit rate 0.59% among 360,000 | AID 624040 | P08912;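 active means inhibition above a per-plate cutoff, the mean of that plate's test compounds plus 3 SD, cut at about 27% in these data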;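 further: 0% = acetylcholine EC80 with DMSO and 100% = DMSO without agonist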
M5 ag – agonists of human muscarinic M5 receptor (CHRM5); P08912; CHO-K1 hM5 cells, Fluo-8 calcium fluorescence; 0% DMSO wells, 100% maximal acetylcholine response; hit rate 0.19% among 360,000; AID 624037; activation, % at 3 µM;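 active means activation above the run's mean over test compounds plus 3 SD, cut at about 23% in these data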;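 further: signal is peak over basal fluorescence ratio across the kinetic read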
M4 antag – blocks acetylcholine activation of human M4 receptor; P08173; CHO-hM4 cells, ACh EC80, Fluo-8 calcium fluorescence; inhibition, % at 3 µM; hit rate 0.73% among 360,000; AID 624125;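 active means inhibition above its plate's cutoff, the mean inhibition of sample wells plus 3 SD, cut at about 27% in these data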;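 further: 0% = acetylcholine EC80 with DMSO and 100% = DMSO without agonist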
CHRM4 PAM – CHRM4 positive allosteric modulation. P08173. CHO-K1 hM4/Gqi5, Fluo-8 calcium fluorescence, ACh EC20; 0% = ACh EC20, 100% = maximal ACh. activation, % at 3 µM. hit rate 0.4% among 360,000. AID 624126;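 active means activation above its plate's cutoff, the mean activation of sample wells plus 3 SD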
Active calls of the source: *. An excerpt weighted towards active compounds, which were near 1.9% of everything screened.

SMILES | M5 PAM | CHRM4 agonist | M5 antag | M5 ag | M4 antag | CHRM4 PAM
CC(C)N(C)C(=O)c1ccc(OC2CCN(CCc3ccccc3)CC2)cc1 | -4 | 2 | 3 | -18 | 6 | -30
CCCCn1nnnc1C(c1cccc2ccccc12)N1CCN(C/C=C/c2ccccc2)CC1 (stereo not given) | -23 | 1 | 96* | -6 | 84* | -17
COC(=O)c1cc(NC(=O)Cn2c(=O)cnc3ccccc32)cc(C(=O)OC)c1 | 20* | 1 | -7 | -4 | -9 | 3
CCc1nc2ccc(C(=O)NCc3ccc(OC)cc3)cn2c1N(C)C(=O)Cc1ccccc1 | 4 | 2 | 10 | 1 | 0 | 3
Cc1ccc(C)c(N2CCN(C(C(=O)NC3CCCC3)c3ccco3)CC2)c1 (stereo not given) | -6 | -1 | -1 | 1 | -12 | -3
OC[C@@H]1CN(Cc2ccc(F)cc2)C[C@H](n2cnc3c(NCc4ccncc4)ncnc32)O1 | -1 | 4 | 2 | 1 | -15 | 4
COc1cccc(NC(=O)Nc2cc(Cl)ccc2C)c1 | -7 | 10 | 32* | 0 | -4 | -4
Cc1ccc(OCc2nc3ccccc3n2C(C)C(=O)Nc2c(C)cccc2C)cc1 (stereo not given) | -7 | 2 | -5 | -5 | -14 | 7
O=C(c1cccs1)N1CCN(C23CC4CC(CC(C4)C2)C3)CC1 | -6 | 2 | -14 | -7 | 40* | -17
O=c1oc2c(CN3CCCCC3)c(O)ccc2c2c1CCCC2 | -19 | 0 | 6 | -6 | 35* | -14
O=C(Nc1cccc(S(=O)(=O)C(F)(F)F)c1)[C@@H]1O[C@H](CO)[C@@H](O)[C@H]1O | 0 | 0 | 3 | 0 | 8 | -1
CC(CCCN(C)C)C(Cc1ccccc1)c1ccccc1 (stereo not given) | -35 | 10 | 31* | -18 | 29* | -17
COc1ccc(OC)c(NC(=O)C2(C)CCN2C(=O)CCC2CCCC2)c1 (stereo not given) | -3 | 5 | 0 | 2 | -14 | -3
COC(=O)[C@@H]1C[C@@]2(O)[C@H](O)[C@H](O)[C@H](O)C[C@H]2N1Cc1cc(F)ccc1F | 0 | 2 | -6 | 5 | -2 | 28*
COc1ccccc1S(=O)(=O)N(C)C[C@@H]1OCc2cn(nn2)CCCC(=O)N([C@@H](C)CO)C[C@H]1C | -3 | 1 | 2 | 1 | -7 | 6
O=C(C[C@@H]1C=C[C@H](NC(=O)Cc2ccccn2)[C@@H](CO)O1)NCCc1ccccc1 | 2 | 0 | 2 | 2 | 7 | 1
CC(C)(C)S(=O)N1Cc2cc(C(=O)Nc3ccc(-c4ccccc4)cc3)nc(-c3cccc(-c4cc5ccccc5o4)c3)c2[C@@H]1CCO (stereo not given in full) | 12 | 1 | -5 | 4 | -8 | 21*
COc1ccc(C(=O)C2CCCN(C3Cc4ccccc4C3)C2)cc1OC (stereo not given) | -11 | 1 | 11 | -10 | 29* | -18
OCC[C@@H]1C[C@H](O)[C@@H](O)[C@@]2(OCCCc3cc(Cl)ccc32)O1 | 9 | 1 | -3 | 3 | 0 | 8
CCc1nc2ccc(C(=O)NCCCn3ccnc3)cn2c1N(C)CCCc1ccccc1 | -15 | 5 | 10 | -3 | 27* | -10
O=S1(=O)Nc2c(ccc3cccnc23)-c2ccccc21 | -4 | 2 | 31* | 0 | 30* | -7
COc1ccccc1CNC(=O)COc1cc(O)c2c(c1)OC(C)(C)CC2=O | -7 | 8 | 3 | 2 | -10 | -1
CC(=O)c1c(N2CCCCC2)nc(=S)n(Cc2ccccc2)c1C | -1 | 1 | -1 | -6 | 7 | -10
Cc1nc2ccccc2cc1OCc1ccc(Cl)cc1 | -14 | 5 | 30* | 6 | 19 | -14
Cc1ccc(S(=O)(=O)N2CCN(c3nc(-c4cccs4)nc4ccccc34)CC2)cc1 | 3 | 0 | 2 | 2 | -3 | 5
SMILES | M5 PAM | CHRM4 agonist | M5 antag | M5 ag | M4 antag | CHRM4 PAM
Cn1nnc2cc(C(=O)NC3CC3)ccc21 | 40* | 0 | 8 | 0 | 11 | 10
CCCCNC(=O)C1(C)CCCCN1C(=O)c1c(C)noc1C (stereo not given) | 2 | 0 | -2 | 0 | 0 | -3
CN(Cc1ccccc1)C(c1ccnc2ccccc12)c1nnnn1-c1ccc2c(c1)OCCO2 (stereo not given) | -12 | 4 | 5 | -2 | -10 | 4
Cc1ccc(-n2nnnc2-c2ccco2)cc1 | 10 | 0 | 4 | -5 | 3 | -2
CNC(=O)c1cc2cccc(OC)c2oc1=O | 2 | 1 | 0 | 1 | -6 | 6
O=C1c2ccccc2C(c2nnnn2Cc2ccccc2)N1CCc1ccc(O)cc1 (stereo not given) | -21 | 26 | 7 | 5 | 1 | -9
COC(=O)[C@@]12C[C@@H](CC(=O)NCCc3ccccc3OC)C(=O)N(Cc3ccccc3)C1=CCC(C)(C)C2 | -3 | 3 | -7 | -2 | -11 | -2
O=C(CCN1CCN2CCCC2C1)N1c2ccccc2Sc2ccc(Cl)cc21 (stereo not given) | -10 | 1 | 11 | -7 | 16 | -18
O=C(Nc1ccc(Cl)cc1)C(Cl)C(=O)c1ccccc1 (stereo not given) | 6 | 7 | 8 | -3 | 26* | -20
CNC(=O)c1cc(C(=O)c2ccc(C(F)(F)F)cc2F)c[nH]1 | -4 | 2 | 9 | 0 | 5 | 5
COc1ccc(NC(=O)CSc2nc(N)c(NC(=O)c3ccccc3F)c(=O)[nH]2)cc1 | 1 | 1 | 10 | -2 | 2 | 17*
CCOC(=O)C1(CCCc2ccccc2)CCN(C2CCN(C(C)=O)CC2)CC1 | -36 | 1 | 30* | -19 | -8 | -9
CCN(CC)CCN(C(=O)c1ccc2c(c1)OCCO2)c1nc2cc(C)cc(C)c2s1 | -2 | 3 | 1 | -8 | -12 | 18*
COc1cc(/C=C(/C#N)c2ccc(F)cc2)ccc1Oc1ccc([N+](=O)[O-])cn1 | -21 | 8 | 35* | -4 | 15 | -12
C[C@@H](NC(=O)c1nc[nH]c1C(=O)NCC(=O)OCc1ccccc1)c1ccccc1 | -35 | 25 | 28* | -4 | 20 | -11
C[N+](C)(C)CCOC(=O)CCC(=O)OCC[N+](C)(C)C | -3 | 1 | -1 | 2 | -4 | -6
